Values after ≈ are worked out from the molar mass of the structure shown.
Experiments:
Klebsiella pneumoniae [1] = assay: Antimicrobial activity against carbapenem-resistant KPC-2 producing Klebsiella pneumoniae 469 transformant by agar dilution method; assay type: functional
Klebsiella pneumoniae [2] = assay: Antimicrobial activity against carbapenem-resistant KPC-2 producing Klebsiella pneumoniae 588 ST 340 expressing beta-lactamase TEM-1 and SHV-11 by agar dilution method; assay type: functional
Klebsiella pneumoniae [3] = assay: Antimicrobial activity against carbapenem-resistant KPC-2 producing Klebsiella pneumoniae 365 transformant by agar dilution method; assay type: functional
Klebsiella pneumoniae [4] = assay: Antimicrobial activity against carbapenem-resistant KPC-2 producing Klebsiella pneumoniae 526 transformant by agar dilution method; assay type: functional
Klebsiella pneumoniae [5] = assay: Antimicrobial activity against carbapenem-resistant KPC-2 producing Klebsiella pneumoniae 469 ST 277 expressing beta-lactamase SHV-27, CTX-M-15 and OXA-4 by agar dilution method; assay type: functional
Klebsiella pneumoniae [6] = assay: Antimicrobial activity against KPC-3 producing Klebsiella pneumoniae 549 transformant by agar dilution method; assay type: functional
Escherichia coli = assay: Antimicrobial activity against Escherichia coli Genehogs by agar dilution method; assay type: functional
Procedure, shortened: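 Carbapenem MICs by agar dilution, interpreted per CLSI. FDA Enterobacteriaceae breakpoints applied: susceptible ≤2 μg/ml, intermediate 4 μg/ml, resistant ≥8 μg/ml. Transformants were made in recipient E. coli GeneHogs with purified plasmid DNA.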

Klebsiella pneumoniae [7] = assay: Antimicrobial activity against carbapenem-resistant KPC-2 producing Klebsiella pneumoniae 365 ST 376 expressing beta-lactamase SHV-1, CTX-M-15 and OXA-4 by agar dilution method
Klebsiella pneumoniae [8] = assay: Antimicrobial activity against carbapenem-resistant KPC-2 producing Klebsiella pneumoniae 531 ST 376 expressing beta-lactamase SHV-1 by agar dilution method; assay type: functional
Klebsiella pneumoniae [9] = assay: Antimicrobial activity against carbapenem-resistant KPC-2 producing Klebsiella pneumoniae 523 ST 340 expressing beta-lactamase TEM-1, SHV-11 and OXA-2 by agar dilution method; assay type: functional
Klebsiella pneumoniae [10] = assay: Antimicrobial activity against carbapenem-resistant KPC-2 producing Klebsiella pneumoniae 588 transformant by agar dilution method; assay type: functional
Klebsiella pneumoniae [11] = assay: Antimicrobial activity against carbapenem-resistant KPC-2 producing Klebsiella pneumoniae 475 transformant by agar dilution method; assay type: functional
Klebsiella pneumoniae [12] = assay: Antimicrobial activity against carbapenem-resistant KPC-2 producing Klebsiella pneumoniae 531 transformant by agar dilution method; assay type: functional
Klebsiella pneumoniae [13] = assay: Antimicrobial activity against KPC-3 producing Klebsiella pneumoniae 557 ST 258 expressing beta-lactamase TEM-1 by agar dilution method
Klebsiella pneumoniae [14] = assay: Antimicrobial activity against carbapenem-resistant KPC-2 producing Klebsiella pneumoniae 525 transformant by agar dilution method; assay type: functional
Klebsiella pneumoniae [15] = assay: Antimicrobial activity against KPC-3 producing Klebsiella pneumoniae 557 transformant by agar dilution method; assay type: functional
Klebsiella pneumoniae [16] = assay: Antimicrobial activity against carbapenem-resistant KPC-2 producing Klebsiella pneumoniae 525 ST 376 expressing beta-lactamase SHV-1 by agar dilution method; assay type: functional
Klebsiella pneumoniae [17] = assay: Antimicrobial activity against carbapenem-resistant KPC-2 producing Klebsiella pneumoniae 523 transformant by agar dilution method; assay type: functional
Klebsiella pneumoniae [18] = assay: Antimicrobial activity against carbapenem-resistant KPC-2 producing Klebsiella pneumoniae 475 ST 277 expressing beta-lactamase SHV-27, CTX-M-15 and OXA-4 by agar dilution method; assay type: functional
Klebsiella pneumoniae [19] = assay: Antimicrobial activity against KPC-3 producing Klebsiella pneumoniae 549 ST 327 expressing beta-lactamase TEM-1 and CTX-M-2 by agar dilution method; assay type: functional
Klebsiella pneumoniae [20] = assay: Antimicrobial activity against carbapenem-resistant KPC-2 producing Klebsiella pneumoniae 526 ST 376 expressing beta-lactamase SHV-1 by agar dilution method; assay type: functional

SMILES	MIC (Klebsiella pneumoniae [1]) [µg/mL]	MIC (Klebsiella pneumoniae [2]) [µg/mL]	MIC (Klebsiella pneumoniae [3]) [µg/mL]	MIC (Klebsiella pneumoniae [4]) [µg/mL]	MIC (Klebsiella pneumoniae [5]) [µg/mL]	MIC (Escherichia coli) [µg/mL]	MIC (Klebsiella pneumoniae [7]) [µg/mL]	MIC (Klebsiella pneumoniae [8]) [µg/mL]	MIC (Klebsiella pneumoniae [9]) [µg/mL]	MIC (Klebsiella pneumoniae [10]) [µg/mL]	MIC (Klebsiella pneumoniae [11]) [µg/mL]	MIC (Klebsiella pneumoniae [12]) [µg/mL]	MIC (Klebsiella pneumoniae [13]) [µg/mL]	MIC (Klebsiella pneumoniae [14]) [µg/mL]	MIC (Klebsiella pneumoniae [15]) [µg/mL]	MIC (Klebsiella pneumoniae [16]) [µg/mL]	MIC (Klebsiella pneumoniae [17]) [µg/mL]	MIC (Klebsiella pneumoniae [18]) [µg/mL]	MIC (Klebsiella pneumoniae [19]) [µg/mL]	MIC (Klebsiella pneumoniae [20]) [µg/mL]	further results
C[C@@H](O)[C@H]1C(=O)N2C(C(=O)O)=C(S[C@@H]3CN[C@H](C(=O)Nc4cccc(C(=O)O)c4)C3)[C@H](C)[C@H]12	4 (≈ 8.41 µM)	128 (≈ 269 µM)	8 (≈ 16.8 µM)	8 (≈ 16.8 µM)	64 (≈ 135 µM)	0.012 (≈ 0.0252 µM)	64 (≈ 135 µM)	128 (≈ 269 µM)	64 (≈ 135 µM)	8 (≈ 16.8 µM)	8 (≈ 16.8 µM)	2 (≈ 4.21 µM)	256 (≈ 538 µM)	4 (≈ 8.41 µM)	4 (≈ 8.41 µM)	128 (≈ 269 µM)	8 (≈ 16.8 µM)	128 (≈ 269 µM)	32 (≈ 67.3 µM)	64 (≈ 135 µM)	MIC (Klebsiella pneumoniae [6]): 4 µg/mL (≈ 8.41 µM)
NCC[C@H](O)C(=O)N[C@@H]1C[C@H](N)[C@@H](O[C@H]2O[C@H](CN)[C@@H](O)[C@H](O)[C@H]2O)[C@H](O)[C@H]1O[C@H]1O[C@H](CO)[C@@H](O)[C@H](N)[C@H]1O [AMIKACIN]	16 (≈ 27.3 µM)	32 (≈ 54.6 µM)	< 2	8 (≈ 13.7 µM)	4 (≈ 6.83 µM)	< 2	4 (≈ 6.83 µM)	8 (≈ 13.7 µM)	16 (≈ 27.3 µM)	32 (≈ 54.6 µM)	8 (≈ 13.7 µM)	16 (≈ 27.3 µM)	32 (≈ 54.6 µM)	16 (≈ 27.3 µM)	< 2	8 (≈ 13.7 µM)	> 64	< 2	< 2	4 (≈ 6.83 µM)	–
C[C@H]1[C@H](NC(=O)/C(=N\OC(C)(C)C(=O)O)c2csc(N)n2)C(=O)N1S(=O)(=O)O [AZTREONAM]	32 (≈ 73.5 µM)	> 64	> 64	> 64	> 64	< 1	> 64	> 64	> 64	> 64	32 (≈ 73.5 µM)	64 (≈ 147 µM)	> 64	> 64	> 64	> 64	> 64	> 64	> 64	> 64	MIC (Klebsiella pneumoniae [6]): > 64 µg/mL
CC(C)(O/N=C(\C(=O)N[C@@H]1C(=O)N2C(C(=O)[O-])=C(C[n+]3ccccc3)CS[C@H]12)c1csc(N)n1)C(=O)O [CEFTAZIDIME]	> 64	16 (≈ 29.3 µM)	16 (≈ 29.3 µM)	16 (≈ 29.3 µM)	> 64	< 1	> 64	> 64	16 (≈ 29.3 µM)	16 (≈ 29.3 µM)	16 (≈ 29.3 µM)	16 (≈ 29.3 µM)	> 64	16 (≈ 29.3 µM)	> 64	> 64	16 (≈ 29.3 µM)	16 (≈ 29.3 µM)	16 (≈ 29.3 µM)	> 64	MIC (Klebsiella pneumoniae [6]): > 64 µg/mL
CO/N=C(\C(=O)N[C@@H]1C(=O)N2C(C(=O)O)=C(CSc3nc(=O)c(O)nn3C)CS[C@H]12)c1csc(N)n1 [CEFTRIAXONE]	> 64	> 64	–	32 (≈ 57.7 µM)	> 64	< 1	> 64	> 64	16 (≈ 28.9 µM)	32 (≈ 57.7 µM)	32 (≈ 57.7 µM)	16 (≈ 28.9 µM)	> 64	8 (≈ 14.4 µM)	32 (≈ 57.7 µM)	> 64	32 (≈ 57.7 µM)	16 (≈ 28.9 µM)	> 64	> 64	MIC (Klebsiella pneumoniae [6]): 32 µg/mL (≈ 57.7 µM)
